In ChEMBL document CHEMBL4049457, “Pentafluorosulfanyl-Substituted Benzopyran Analogues As New Cyclooxygenase-2 Inhibitors with Excellent Pharmacokinetics and Efficacy in Blocking Inflammation” (J Med Chem, 2017):

How the values were obtained:
[1] = target: Prostaglandin G/H synthase 1 (Homo sapiens, UniProt P23219); experiment: Inhibition of human COX-1 preincubated for 15 mins followed by fluorometric substrate/heme addition for 15 mins subsequently incubated with arachidonic acid for 2 mins by fluorescence analysis; assay type: ADME
[2] = (§1) Protein binding in human plasma at 10 uM after 5 hrs by rapid equilibrium dialysis; assay type: ADME, cell-free; settings: read-out: PPB (converted)
Method in brief: (§2)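 Rapid equilibrium dialysis against human plasma for 5 h; drug in plasma and buffer chambers quantified by LC/MS; bound % = [1 − (buffer/plasma concentration)] × 100, n = 3.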

[3] = target: Voltage-gated inwardly rectifying potassium channel KCNH2 (Homo sapiens, UniProt Q12809); experiment: Binding affinity to human ERG up to 50 uM after 2 hrs by fluorescence polarization assay
Method in brief: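 Fluorescence polarization tracer displacement kit: hERG membrane plus red tracer with compound or positive control, 2 h at room temperature, read with polarized excitation/emission filters; dofetilide-binding surrogate for hERG.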

[4] = target: T1, Prostaglandin G/H synthase 2 (Homo sapiens, UniProt P35354); experiment: Inhibition of recombinant human COX-2 preincubated for 15 mins followed by fluorometric substrate/heme addition for 15 mins subsequently incubated with arachidonic acid for 2 mins by fluorescence analysis
T1 sequence (P35354 whole entry): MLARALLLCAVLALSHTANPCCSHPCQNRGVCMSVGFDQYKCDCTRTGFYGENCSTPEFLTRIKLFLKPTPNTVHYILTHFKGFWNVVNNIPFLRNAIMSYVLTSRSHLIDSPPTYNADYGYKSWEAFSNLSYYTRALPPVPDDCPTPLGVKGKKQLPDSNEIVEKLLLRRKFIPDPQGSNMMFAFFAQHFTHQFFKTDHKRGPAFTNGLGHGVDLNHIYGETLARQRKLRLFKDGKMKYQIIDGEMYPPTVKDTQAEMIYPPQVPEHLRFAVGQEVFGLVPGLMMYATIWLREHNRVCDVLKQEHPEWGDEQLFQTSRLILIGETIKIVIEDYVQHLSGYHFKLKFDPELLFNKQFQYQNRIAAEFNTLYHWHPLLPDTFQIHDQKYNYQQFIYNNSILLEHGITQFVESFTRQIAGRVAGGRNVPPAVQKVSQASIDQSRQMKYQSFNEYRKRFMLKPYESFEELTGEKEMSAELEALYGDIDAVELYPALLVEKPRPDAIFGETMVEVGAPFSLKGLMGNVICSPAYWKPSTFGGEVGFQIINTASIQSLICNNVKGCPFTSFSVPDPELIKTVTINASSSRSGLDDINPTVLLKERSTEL

[5] = tested on: Plasma; experiment: as §1; assay type: ADME, cell-free; settings: 5 h, 10 µM; method in brief: as §2
[6] = tested on: Rattus norvegicus; experiment: Antiarthritic activity in adjuvant-induced Lewis rat model of arthritis assessed as reduction in arthritis score administered via oral gavage once daily starting from day 15 to 25 post adjuvant injection measured post last dose; assay type: functional; settings: 360 h
Method in brief: (§3)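 Adjuvant arthritis in male Lewis rats (170–200 g): 1 mg heat-killed M. tuberculosis in 0.2 mL mineral oil into tail base; responders (left hind paw >0.375 mL above day 0 at day 14) randomized, n = 6/group. Oral gavage once daily in 0.5% methylcellulose at 0.1–10 mg/kg, days 15–24. Day 25: plethysmometer paw volume, limb scores 0–4 (total 0–16), movement 0–3; ED50 derived.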

[7] = tested on: Rattus norvegicus; experiment: Antiinflammatory activity in carrageenan induced Sprague-Dawley rat model of inflammation assessed as reduction in paw edema administered via po 0.5 hrs prior to carrageenan challenge measured 1 to 4 hrs post challenge by plethysmometer; assay type: functional
Method in brief: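 Male SD rats dosed orally in 0.5% carboxymethyl cellulose at 1, 3, 10, 30, 100 mg/kg (n = 6), vehicle control, 0.5 h before carrageenan into right hind paw. Paw volume by water-displacement plethysmometer before and after injection; percent inhibition from paw-volume increment versus controls; ED50 fitted.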

[8] = tested on: Rattus norvegicus; experiment: Antiinociceptive activity in carrageenan induced Sprague-Dawley rat model of pain assessed as reversal of paw thermal hyperalgesia administered via po 0.5 hrs prior to carrageenan challenge measured 3 hrs post challenge; assay type: functional
Method in brief: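 Male SD rats (180–220 g), 0.2 mL 3% λ-carrageenan subcutaneously into right hind paw; oral dosing in 0.5% carboxymethyl cellulose at 1–100 mg/kg (n = 6) 0.5 h before.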

[9] = tested on: Rattus norvegicus; experiment: Antiarthritic activity in adjuvant-induced Lewis rat model of arthritis assessed as reduction in movement disorder administered via oral gavage once daily starting from day 15 to 25 post adjuvant injection measured post last dose; assay type: functional; settings: 360 h; method in brief: as §3
[10] = tested on: Rattus norvegicus; experiment: Antiinflammatory activity in carrageenan induced Sprague-Dawley rat model of inflammation assessed as reduction in PGE2 levels in air pouch administered via po 1 hr prior to carrageenan challenge measured 3 hrs post challenge by ELISA; assay type: functional
Method in brief: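 Male SD rats; 20 mL sterile air injected subcutaneously in back. Oral dosing in 0.5% carboxymethyl cellulose at 0.03–10 mg/kg (n = 6), vehicle control; 1 h later 6 mL 1% carrageenan into pouch (one day after pouch formation).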

[11] = tested on: Rattus norvegicus; experiment: Antiarthritic activity in adjuvant-induced Lewis rat model of arthritis assessed as reduction in paw edema administered via oral gavage once daily starting from day 15 to 25 post adjuvant injection measured post last dose; assay type: functional; settings: 360 h; method in brief: as §3
[12] = AUC (0 to infinity) in Sprague-Dawley rat at 5 mg/kg, iv by LC-MS/MS analysis; assay type: ADME, organism-based; parameters: dose 5 mg/kg, time infinity, route intravenous; settings: in vivo
[13] = Cmax in Sprague-Dawley rat at 5 mg/kg, po administered via gastric gavage by LC-MS/MS analysis; assay type: ADME, organism-based; parameters: dose 5 mg/kg, route oral; settings: in vivo
[14] = Half-life in Sprague-Dawley rat at 5 mg/kg, po administered via gastric gavage by LC-MS/MS analysis; assay type: ADME, organism-based; settings: in vivo
[15] = Oral bioavailability in Sprague-Dawley rat at 5 mg/kg administered via gastric gavage by LC-MS/MS analysis; assay type: ADME, organism-based; settings: in vivo
[16] = AUC (0 to infinity) in Sprague-Dawley rat at 5 mg/kg, po administered via gastric gavage by LC-MS/MS analysis; assay type: ADME, organism-based; parameters: dose 5 mg/kg, route oral, time infinity; settings: in vivo
[17] = tested on: Rattus norvegicus; experiment: Antiarthritic activity in adjuvant-induced Lewis rat model of arthritis assessed as inhibition of arthritis score at 10 mg/kg administered via oral gavage every 5 days starting from day 15 to 25 post adjuvant injection measured post last dose; assay type: functional
Method in brief: (§4)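 Lewis male rats (170–200 g) given 1 mg heat-killed M. tuberculosis in 0.2 mL mineral oil at tail base; rats with left hind paw volume increase >0.375 mL by day 14 selected. Compound dosed orally at 10 mg/kg every 5 days from day 15 (two doses). Scored day 25: paw volume, arthritis 0–16 (erythema/swelling), movement 0–3.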

[18] = tested on: Rattus norvegicus; experiment: Antiarthritic activity in adjuvant-induced Lewis rat model of arthritis assessed as inhibition of paw edema score at 10 mg/kg administered via oral gavage every 5 days starting from day 15 to 25 post adjuvant injection measured post last dose; assay type: functional; method in brief: as §4
[19] = Half-life in Sprague-Dawley rat at 5 mg/kg, iv by LC-MS/MS analysis; assay type: ADME, organism-based; settings: in vivo
[20] = tested on: Rattus norvegicus; experiment: Antiarthritic activity in adjuvant-induced Lewis rat model of arthritis assessed as inhibition of movement disorder score at 10 mg/kg administered via oral gavage every 5 days starting from day 15 to 25 post adjuvant injection measured post last dose; assay type: functional; method in brief: as §4
[21] = Cmax in Sprague-Dawley rat at 5 mg/kg, iv by LC-MS/MS analysis; assay type: ADME, organism-based; parameters: dose 5 mg/kg, route intravenous; settings: in vivo
[22] = Tmax in Sprague-Dawley rat at 5 mg/kg, po administered via gastric gavage by LC-MS/MS analysis; assay type: ADME, organism-based; settings: in vivo
[23] = Tmax in Sprague-Dawley rat at 5 mg/kg, iv by LC-MS/MS analysis; assay type: ADME, organism-based; settings: in vivo

Voltage-gated inwardly rectifying potassium channel KCNH2, sequence (Q12809 whole entry): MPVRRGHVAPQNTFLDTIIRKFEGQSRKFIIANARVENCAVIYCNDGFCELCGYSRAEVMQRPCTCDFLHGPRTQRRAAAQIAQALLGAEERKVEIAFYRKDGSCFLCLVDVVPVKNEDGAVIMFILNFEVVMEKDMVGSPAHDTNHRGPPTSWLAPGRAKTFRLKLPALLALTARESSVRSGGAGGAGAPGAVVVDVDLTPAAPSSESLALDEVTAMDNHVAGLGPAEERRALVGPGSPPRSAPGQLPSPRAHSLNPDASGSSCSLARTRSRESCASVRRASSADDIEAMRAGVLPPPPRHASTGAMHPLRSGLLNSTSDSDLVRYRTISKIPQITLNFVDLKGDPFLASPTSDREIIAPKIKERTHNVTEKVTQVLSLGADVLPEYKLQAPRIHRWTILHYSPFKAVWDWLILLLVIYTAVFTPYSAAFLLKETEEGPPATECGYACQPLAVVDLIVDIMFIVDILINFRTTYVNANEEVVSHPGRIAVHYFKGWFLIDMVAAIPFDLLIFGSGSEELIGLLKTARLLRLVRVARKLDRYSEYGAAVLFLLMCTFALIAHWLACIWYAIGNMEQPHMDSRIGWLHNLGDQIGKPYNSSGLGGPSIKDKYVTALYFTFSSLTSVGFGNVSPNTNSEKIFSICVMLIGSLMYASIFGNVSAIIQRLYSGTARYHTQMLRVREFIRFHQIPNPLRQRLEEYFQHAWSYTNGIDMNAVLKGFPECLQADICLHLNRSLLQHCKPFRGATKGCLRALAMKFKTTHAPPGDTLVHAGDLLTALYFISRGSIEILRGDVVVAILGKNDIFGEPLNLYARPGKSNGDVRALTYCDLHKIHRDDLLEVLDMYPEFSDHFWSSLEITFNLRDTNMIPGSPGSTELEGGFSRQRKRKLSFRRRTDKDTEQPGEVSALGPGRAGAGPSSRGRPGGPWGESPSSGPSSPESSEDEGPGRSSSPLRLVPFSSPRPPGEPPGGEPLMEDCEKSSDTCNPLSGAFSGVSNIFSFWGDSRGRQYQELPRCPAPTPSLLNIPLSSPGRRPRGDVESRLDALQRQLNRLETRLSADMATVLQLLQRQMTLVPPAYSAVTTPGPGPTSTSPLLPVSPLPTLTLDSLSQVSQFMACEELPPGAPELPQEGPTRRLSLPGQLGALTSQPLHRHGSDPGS
Prostaglandin G/H synthase 1, sequence (P23219 whole entry): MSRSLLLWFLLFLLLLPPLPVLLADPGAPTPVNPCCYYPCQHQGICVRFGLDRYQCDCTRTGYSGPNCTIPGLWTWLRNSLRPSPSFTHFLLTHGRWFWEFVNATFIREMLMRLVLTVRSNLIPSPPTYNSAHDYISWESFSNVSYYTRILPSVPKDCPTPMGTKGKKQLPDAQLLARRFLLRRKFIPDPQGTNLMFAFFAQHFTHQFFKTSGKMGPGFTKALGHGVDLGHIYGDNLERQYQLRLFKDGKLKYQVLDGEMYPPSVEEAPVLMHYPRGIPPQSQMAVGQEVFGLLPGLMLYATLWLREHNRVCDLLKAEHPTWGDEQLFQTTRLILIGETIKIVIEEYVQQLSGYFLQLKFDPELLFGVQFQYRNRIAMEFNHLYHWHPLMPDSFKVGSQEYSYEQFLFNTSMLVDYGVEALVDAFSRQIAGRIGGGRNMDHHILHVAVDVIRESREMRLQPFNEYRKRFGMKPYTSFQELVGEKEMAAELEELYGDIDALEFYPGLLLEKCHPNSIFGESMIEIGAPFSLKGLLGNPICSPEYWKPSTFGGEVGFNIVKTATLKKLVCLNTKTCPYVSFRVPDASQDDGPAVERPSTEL

O=C(O)C1=Cc2cc(S(F)(F)(F)(F)F)ccc2O[C@@H]1C(F)(F)F
IC50 [1]: > 30 µM
fraction unbound at 5 h, 10 µM [2]: 0.0004
Activity [3]: Not Active
IC50 [4]: 0.01 µM

CN(C)CCCN1c2ccccc2Sc2ccc(Cl)cc21.Cl [CHLORPROMAZINE HYDROCHLORIDE]
PPB [5]: 99.82%

O=C(O)C1=Cc2cc(S(F)(F)(F)(F)F)cc(Br)c2O[C@@H]1C(F)(F)F
IC50 [1]: > 10 µM
fraction unbound at 5 h, 10 µM [2]: 0.0009
IC50 [4]: 0.008 µM

O=C(O)C1=Cc2cc(S(F)(F)(F)(F)F)ccc2O[C@H]1C(F)(F)F
IC50 [1]: > 10 µM
IC50 [4]: 0.302 µM

O=C(O)C1=Cc2cc(S(F)(F)(F)(F)F)cc(Cc3ccccc3)c2OC1C(F)(F)F (centres undefined)
IC50 [1]: > 10 µM
IC50 [4]: > 100 µM

O=CC1=Cc2cc(S(F)(F)(F)(F)F)ccc2OC1C(F)(F)F (centres undefined)
IC50 [1]: > 10 µM
IC50 [4]: > 10 µM

Cc1ccc(-c2cc(C(F)(F)F)nn2-c2ccc(S(N)(=O)=O)cc2)cc1 [CELECOXIB]
ED50 [6]: 0.71 mg/kg
ED50 [7]: 2.8 mg/kg
ED50 [8]: 5 mg/kg
ED50 [9]: 9.2 mg/kg
ED50 [10]: 0.69 mg/kg
ED50 [11]: 1.6 mg/kg

CCCc1cc(S(F)(F)(F)(F)F)cc2c1OC(C(F)(F)F)C(C(=O)O)=C2 (centres undefined)
IC50 [1]: > 10 µM
Activity [3]: Not Active
IC50 [4]: 0.046 µM

O=C(O)C1=Cc2cc(S(F)(F)(F)(F)F)cc(Br)c2OC1C(F)(F)F (racemic)
IC50 [1]: > 10 µM
IC50 [4]: 0.056 µM

O=C(O)C1=Cc2ccc(S(F)(F)(F)(F)F)cc2OC1C(F)(F)F (centres undefined)
IC50 [1]: > 10 µM
fraction unbound at 5 h, 10 µM [2]: 0.0006
IC50 [4]: > 10 µM

O=C(O)C1=Cc2cc(S(F)(F)(F)(F)F)ccc2OC1C(F)(F)F (centres undefined)
AUC(0-inf) [12]: 364 µg·h/mL
ED50 [6]: 0.094 mg/kg
Activity [7]: Dose-dependent effect
ED50 [7]: 4 mg/kg
Cmax [13]: 15300 ng/mL
IC50 [1]: > 10 µM
half-life [14]: 12.5 h
bioavailability [15]: 100 to 114%
Activity [8]: Dose-dependent effect
ED50 [8]: 2.8 mg/kg
AUC(0-inf) [16]: 414 µg·h/mL
fraction unbound at 5 h, 10 µM [2]: 0.001
inhibition in vivo at 10 mg/kg [17]: 69.6%
Activity [3]: Not Active
inhibition in vivo at 10 mg/kg [18]: 66.9%
half-life [19]: 17.3 h
ED50 [9]: 0.12 mg/kg
Activity [10]: Dose-dependent effect
ED50 [10]: 0.37 mg/kg
inhibition in vivo at 10 mg/kg [20]: 79.2%
Cmax [21]: 31700 ng/mL
Tmax [22]: 7.75 h
Tmax [23]: 1.98 min
IC50 [4]: 0.018 µM
ED50 [11]: 0.093 mg/kg

Cc1cc(S(F)(F)(F)(F)F)cc2c1OC(C(F)(F)F)C(C(=O)O)=C2 (centres undefined)
IC50 [1]: > 10 µM
fraction unbound at 5 h, 10 µM [2]: 0.0005
Activity [3]: Not Active
IC50 [4]: 0.026 µM

CCCCc1cc(S(F)(F)(F)(F)F)cc2c1OC(C(F)(F)F)C(C(=O)O)=C2 (centres undefined)
IC50 [1]: > 10 µM
fraction unbound at 5 h, 10 µM [2]: 0.0008
Activity [3]: Not Active
IC50 [4]: 0.19 µM

O=CC1=Cc2cc(S(F)(F)(F)(F)F)cc(Br)c2OC1C(F)(F)F (centres undefined)
IC50 [1]: > 10 µM
IC50 [4]: > 10 µM

O=C(O)C1=Cc2cc(S(F)(F)(F)(F)F)cc(Br)c2O[C@H]1C(F)(F)F
IC50 [1]: > 10 µM
fraction unbound at 5 h, 10 µM [2]: 0.0005
IC50 [4]: 0.34 µM

CCc1cc(S(F)(F)(F)(F)F)cc2c1OC(C(F)(F)F)C(C(=O)O)=C2 (centres undefined)
IC50 [1]: > 10 µM
Activity [3]: Not Active
IC50 [4]: 0.06 µM
